# Experimental data as given in ChEMBL document CHEMBL1127618, “A novel nonpeptide HIV-1 protease inhibitor: elucidation of the binding mode and its application in the design of related analogs” (J Med Chem, 1994).
# pIC50: −log10 of the molar value.
# Molecular target: Human immunodeficiency virus type 1 protease (Human immunodeficiency virus 1, UniProt Q72874)
# Test: Inhibition of HIV-1 protease
# Outline: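 HIV-1 protease at 6.0 nM final added to inhibitor plus 40 μM undecapeptide substrate H-His-Lys-Ala-Arg-Val-Leu-(p-NO2)Phe-Glu-Ala-Nle-Ser-NH2, 1.0% DMSO, in 80 mM NaOAc, 160 mM NaCl, 1.0 mM EDTA, 1.0 mM DTT, 0.1% PEG 8000, pH 4.7, 37 °C. Inhibitor at […]. After 5 min, quenched with 2% TFA. Substrate and product resolved by reversed-phase HPLC (A220). % control from % conversion gives IC50.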
row,Compound,pIC50
1,CCOC(=O)c1cccc(OCCCc2c(O)oc3ccccc3c2=O)c1,5.85
2,O=c1oc2ccccc2c(O)c1CCOc1ccccc1,4.28
3,COc1ccc2c(O)c(CCCCc3ccccc3OC)c(=O)oc2c1,5.48
4,O=c1oc2ccccc2c(O)c1CCCN(c1ccccc1)c1ccc(F)cc1,5.26
5,COc1ccccc1OCCCc1c(O)oc2ccccc2c1=O,4.36
6,O=c1oc2ccccc2c(O)c1CCCSc1ccccc1,4.59
7,O=c1oc2ccccc2c(O)c1CCCCc1ccccc1,3.96
8,O=c1oc2ccccc2c(O)c1CCCOc1ccccc1,5.64
9,O=C(CCc1c(O)c2ccccc2oc1=O)c1ccccc1,4.05
10,O=c1oc2ccccc2c(O)c1CCCOc1cccc(Cl)c1,5.85
11,COc1ccccc1CCCCc1c(O)oc2ccccc2c1=O,5.77
12,COc1ccccc1CCCCc1c(O)oc2cc(OCc3ccccc3)ccc2c1=O,< 4.00
13,O=c1oc2ccccc2c(O)c1CCCCOc1ccccc1,< 4.00
14,COc1ccccc1CCCCc1c(O)c2ccc(O)cc2oc1=O,6.28
15,O=c1c(CC/C(=N/O)c2ccccc2)c(O)oc2ccccc12,4.15
16,O=c1[nH]c2ccccc2c(O)c1CCCOc1ccccc1,< 3.70
17,O=C(O)c1cccc(OCCCc2c(O)oc3ccccc3c2=O)c1,5.15
18,O=c1c(CCCO)c(O)oc2ccccc12,4.07
19,O=c1oc2ccccc2c(O)c1CCCOc1cccc([N+](=O)[O-])c1,5.40
20,O=c1oc2ccccc2c(O)c1CCCOC1CCCCC1,4.49
21,COc1ccc(CCCCc2c(O)oc3ccccc3c2=O)cc1,< 4.00
22,Nc1cccc(OCCCc2c(O)oc3ccccc3c2=O)c1,5.19
23,O=c1oc2ccccc2c(O)c1CCOCc1ccccc1,5.40
24,NC(=O)c1cccc(OCCCc2c(O)oc3ccccc3c2=O)c1,5.41
25,N#Cc1cccc(OCCCc2c(O)c3ccccc3oc2=O)c1,6.17
26,O=c1oc2ccccc2c(O)c1CCCOCc1ccccc1,4.42
27,O=c1c(CCCOc2cccc(CO)c2)c(O)oc2ccccc12,5.64
28,O=c1oc2ccccc2c(O)c1SCCOc1ccccc1,4.62
29,O=c1oc2ccccc2c(O)c1CCCN(Cc1ccccc1)c1ccccc1,4.89
